Source: ChEMBL document CHEMBL1134147, “3-Arylpiperidines as potentiators of existing antibacterial agents” (Bioorg Med Chem Lett, 2001)
Converted amounts (≈) assume the structure as drawn. Residues, ends and D or L forms follow the SMILES beside them. *: point of attachment. βNA = c1ccc2cc(N*)ccc2c1

Key:
Escherichia coli [1] = test: Antibacterial activity against Escherichia coli strain ATCC 25922; assay type: functional
Staphylococcus aureus = test: Antibacterial activity against Staphylococcus aureus strain ATCC 29213; assay type: functional
Escherichia coli [2] = test: Inhibitory activity against accumulation of [14C]-labeled Linezolid within wild-type Escherichia coli K12 cells; assay type: functional, cell-based; details: K-12, K12
Method in brief: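 E. coli K12 grown at 37 °C in LB + 0.2% glucose, rinsed twice, resuspended to OD530 8.0 in 50 mM KPO4 pH 7.0, 1 mM MgSO4, 0.2% glucose. Preincubated 10 min at 37 °C, inhibitor added for 30 min, then 14C-linezolid (30 µM final) 15 min. Cells spun through an oil cushion and scintillation counted. IC50 is half-maximal accumulation relative to 100 µM CCCP control.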

Clc1ccc(Cl)c(CCC2CCCNC2)c1 (configuration not stated)
MIC (Escherichia coli [1]): 128 µg/mL (≈ 496 µM)
MIC (Staphylococcus aureus): 64 µg/mL (≈ 248 µM)
IC50 (Escherichia coli [2]): 195 µM

Cl.F[C@@H]1CCNC[C@H]1CCc1cc(Br)ccc1Cl
MIC (Escherichia coli [1]): 64 µg/mL
MIC (Staphylococcus aureus): 64 µg/mL
IC50 (Escherichia coli [2]): 90 µM

Cl.FC1=C(Cc2cc(Br)ccc2Cl)CNCC1
MIC (Escherichia coli [1]): 128 µg/mL
MIC (Staphylococcus aureus): > 128 µg/mL
IC50 (Escherichia coli [2]): 480 µM

Cl.Clc1ccc(Br)cc1CCC1CCCNC1 (configuration not stated)
MIC (Escherichia coli [1]): 128 µg/mL
MIC (Staphylococcus aureus): 64 µg/mL
IC50 (Escherichia coli [2]): 185 µM

Cl.OC1CCNC[C@@H]1Cc1cc(Br)ccc1Cl (some centres not stated)
MIC (Escherichia coli [1]): > 256 µg/mL
MIC (Staphylococcus aureus): > 128 µg/mL
IC50 (Escherichia coli [2]): > 900 µM

Cl.O[C@H]1CCNC[C@@H]1Cc1cc(Br)ccc1Cl
MIC (Escherichia coli [1]): > 256 µg/mL
MIC (Staphylococcus aureus): > 128 µg/mL
IC50 (Escherichia coli [2]): > 900 µM

Cl.Clc1ccc(Br)cc1CC1=CCCNC1
MIC (Escherichia coli [1]): 256 µg/mL
MIC (Staphylococcus aureus): 128 µg/mL
IC50 (Escherichia coli [2]): 600 µM

Cl.F[C@H]1CCNC[C@@H]1Cc1cc(Br)ccc1Cl
MIC (Escherichia coli [1]): 256 µg/mL
MIC (Staphylococcus aureus): > 125 µg/mL
IC50 (Escherichia coli [2]): > 900 µM

Cl.O=C1CCNCC1Cc1cc(Br)ccc1Cl (configuration not stated)
MIC (Escherichia coli [1]): > 256 µg/mL
MIC (Staphylococcus aureus): > 128 µg/mL
IC50 (Escherichia coli [2]): > 900 µM

F[C@H]1CCNC[C@@H]1CCCc1cc(Br)ccc1Cl
IC50 (Escherichia coli [2]): 400 µM

c1ccc(CCC2CCCNC2)cc1 (configuration not stated)
MIC (Escherichia coli [1]): > 128 µg/mL
MIC (Staphylococcus aureus): > 128 µg/mL
IC50 (Escherichia coli [2]): > 900 µM

Cl.Clc1ccc(Br)cc1/C=C/C1CCCNC1 (configuration not stated)
MIC (Escherichia coli [1]): 64 µg/mL
MIC (Staphylococcus aureus): 32 µg/mL
IC50 (Escherichia coli [2]): 140 µM

N#Cc1ccc(CCC2CCCNC2)cc1 (configuration not stated)
MIC (Escherichia coli [1]): > 128 µg/mL
MIC (Staphylococcus aureus): > 128 µg/mL
IC50 (Escherichia coli [2]): > 900 µM

CCOc1ccc(CCC2CCCNC2)cc1 (configuration not stated)
MIC (Escherichia coli [1]): > 128 µg/mL
MIC (Staphylococcus aureus): > 128 µg/mL
IC50 (Escherichia coli [2]): > 900 µM

Cc1ccc(C)c(CCC2CCCNC2)c1 (configuration not stated)
MIC (Escherichia coli [1]): > 128 µg/mL
MIC (Staphylococcus aureus): > 128 µg/mL
IC50 (Escherichia coli [2]): > 900 µM

COc1ccccc1-c1ccc(CCC2CCCNC2)c(Cl)c1 (configuration not stated)
MIC (Escherichia coli [1]): 64 µg/mL (≈ 194 µM)
MIC (Staphylococcus aureus): 32 µg/mL (≈ 97 µM)
IC50 (Escherichia coli [2]): > 900 µM

Clc1ccc(CCC2CCCNC2)cc1Cl (configuration not stated)
MIC (Escherichia coli [1]): 128 µg/mL (≈ 496 µM)
MIC (Staphylococcus aureus): 128 µg/mL (≈ 496 µM)
IC50 (Escherichia coli [2]): 200 µM

Clc1cccc(Cl)c1CCC1CCCNC1 (configuration not stated)
MIC (Escherichia coli [1]): > 128 µg/mL
MIC (Staphylococcus aureus): > 128 µg/mL
IC50 (Escherichia coli [2]): 290 µM

FC(F)(F)c1cc(CCC2CCCNC2)cc(C(F)(F)F)c1 (configuration not stated)
MIC (Escherichia coli [1]): 64 µg/mL (≈ 197 µM)
MIC (Staphylococcus aureus): 64 µg/mL (≈ 197 µM)
IC50 (Escherichia coli [2]): 300 µM

N=C(N)NCCC[C@H](NC(=O)[C@@H](N)Cc1ccccc1)C(=O)Nc1ccc2ccccc2c1 [PABETAN] (H-Phe-Arg-βNA)
MIC (Escherichia coli [1]): 256 µg/mL (≈ 573 µM)
IC50 (Escherichia coli [2]): 730 µM
